Test results published in ChEMBL document CHEMBL1687707, “Changes in the plasmodial surface anion channel reduce leupeptin uptake and can confer drug resistance in Plasmodium falciparum-infected erythrocytes” (Antimicrob Agents Chemother, 2008).
Activity calls are given as the source filed them. The calls are words filed in the database; no cut-off is given here.

Columns and labels:
Plasmodium falciparum [1] = test: Antimicrobial activity against leupeptin resistant-Plasmodium falciparum HB3-leuR1 mutant infected in erythrocytes assessed as growth inhibition after 72 hrs by SYBR Green I-based fluorescence assay; assay type: functional, organism-based; details: HB3-leuR1, 72 h
How it was run: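 Sorbitol-synchronized cultures seeded at 0.2–0.5% parasitemia, 5% hematocrit in RPMI 1640/25 mM HEPES/2% serum/hypoxanthine. Incubated 72 h at 37°C in 5% O₂-5% CO₂. Freeze-thaw, then SYBR green I, 30 min dark, fluorescence 485/528 nm. Triplicate means with background subtracted (20 μM chloroquine-killed cultures). IC50 by nonlinear fit, three or more experiments.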

Plasmodium falciparum [2] = test: Antimicrobial activity against wild type Plasmodium falciparum HB3 infected in erythrocytes assessed as growth inhibition after 72 hrs by SYBR Green I-based fluorescence assay; assay type: functional, organism-based; details: HB3, 72 h
[3] = Inhibition of PSAC-mediated sorbitol uptake in erythrocytes infected with leupeptin resistant-Plasmodium falciparum HB3-leuR1 at 50 uM; assay type: cell-based
[4] = (§1) Activity of PSAS assessed as channel-mediated drug uptake measured by inhibition of papain-mediated substrate hydrolysis by Plasmodium falciparum HB3 infected erythrocyte cytosol harvested from cells incubated at 40 uM for 15 mins by Z-Phe-Arg-AMC substrate hydrolysis assay
How it was run: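 They were counted, then lysed at 20% hematocrit with 0.05% saponin. Cytosol from 10⁸ cells went into pH 5.5 acetate with 10 mM DTT and 150 ng/ml papain, then 50 μM Z-Phe-Arg-AMC. Rates came from 353/442 nm readings over 10 min; four experiments.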

[5] = as §1, with “mins in presence og PSAC antagonist NPF1” for “mins”; assay type: functional
How it was run: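 Erythrocyte cytosol was released with 0.05% saponin, and 10⁸-cell equivalents were incubated with 150 ng/ml papain and 10 mM DTT at pH 5.5. Z-Phe-Arg-AMC (50 μM) hydrolysis was read every 2 min for 10 min, given as percent inhibition; four experiments.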

[6] = Activity of PSAS assessed as channel-mediated drug uptake measured by inhibition of papain-mediated substrate hydrolysis by leupeptin resistant-Plasmodium falciparum HB3-leuR1 infected erythrocyte cytosol harvested from cells incubated at 40 uM for 15 mins by Z-Phe-Arg-AMC substrate hydrolysis assay
Plasmodium falciparum [7] = test: Antimicrobial activity against leupeptin resistant-Plasmodium falciparum HB3-leuR1 mutant infected in erythrocytes assessed as growth inhibition after 72 hrs in presence of PSAC antagonist NPF1 by SYBR Green I-based fluorescence assay; assay type: functional, organism-based
How it was run: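 SYBR green I growth assay for 72 h at 37°C using serial dilutions of several fixed molar ratios of leupeptin and NPF-1. IC50 of each agent interpolated for each ratio and plotted as an isobologram. Background subtracted using chloroquine-killed cultures.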

Falcipain 2 [8] = target: Falcipain 2 (Plasmodium falciparum, UniProt Q9N6S8); test: Inhibition of Cysteine protease falcipain-2 in Plasmodium falciparum HB3-leuR1 mutant infected erythrocytes by Z-Phe-Arg-AMC substrate hydrolysis assay
How it was run: (§2)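 Soluble extracts from trophozoite-infected erythrocytes enriched to 95–99% parasitemia (Percoll-sorbitol). Adjusted to 40 μg/ml protein in 0.1 M sodium acetate pH 5.5 with 10 mM DTT, with or without leupeptin. Prewarmed to 37°C; 50 μM Z-Phe-Arg-AMC added; fluorescence 353/442 nm read every 2 min. Rates by regression over 10–90 min, triplicate. K0.5 fit with Hill coefficient 1.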

Falcipain 2 [9] = target: T1, Falcipain 2 (Plasmodium falciparum, UniProt Q9N6S8); test: Inhibition of Cysteine protease falcipain-2 in Plasmodium falciparum HB3 infected erythrocytes by Z-Phe-Arg-AMC substrate hydrolysis assay
T1 sequence (Q9N6S8 whole entry): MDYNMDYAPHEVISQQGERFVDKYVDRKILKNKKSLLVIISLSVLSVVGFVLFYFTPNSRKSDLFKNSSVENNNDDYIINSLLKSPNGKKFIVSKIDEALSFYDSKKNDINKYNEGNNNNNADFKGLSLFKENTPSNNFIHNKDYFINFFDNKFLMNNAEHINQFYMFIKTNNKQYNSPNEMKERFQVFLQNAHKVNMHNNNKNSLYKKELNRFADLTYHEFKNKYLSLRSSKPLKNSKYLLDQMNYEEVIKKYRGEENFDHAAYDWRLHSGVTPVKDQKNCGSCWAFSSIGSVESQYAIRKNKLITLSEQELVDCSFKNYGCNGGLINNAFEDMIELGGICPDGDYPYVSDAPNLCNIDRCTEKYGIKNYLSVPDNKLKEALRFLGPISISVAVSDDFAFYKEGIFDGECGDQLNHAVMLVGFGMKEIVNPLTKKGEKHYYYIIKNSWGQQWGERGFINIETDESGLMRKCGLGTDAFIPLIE
How it was run: (§3)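 Soluble extracts came from trophozoite-infected cells enriched to 95–99% parasitemia. They were set at 40 μg/ml protein in 0.1 M sodium acetate pH 5.5 with 10 mM DTT and leupeptin, prewarmed to 37°C, then given 50 μM Z-Phe-Arg-AMC. Fluorescence (353/442 nm) was read every 2 min, with rates regressed over 10–90 min and triplicate means. K0.5 came from a 1:1 fit; n=4.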

Plasmodium falciparum [10] = test: Induction of parasite morphology changes in wild type Plasmodium falciparum HB3 infected in erythrocytes assessed as occurrence of enlarged digestive vacuoles by transmission electron microscopy; assay type: functional, organism-based
How it was run: (§4)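 For electron microscopy, infected erythrocytes were cultured with 100 μM leupeptin for 6 h. They were fixed overnight at 4°C in 2.5% glutaraldehyde/4% paraformaldehyde in 0.1 M cacodylate pH 7.4, postfixed in osmium tetroxide/ferricyanide and stained with uranyl acetate. Samples were Spurr-embedded, and thin sections were lead/uranyl stained and imaged at 80 kV.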

Plasmodium falciparum [11] = test: Induction of parasite morphology changes in leupeptin resistant-Plasmodium falciparum HB3-leuR1 mutant infected in erythrocytes assessed as occurrence of enlarged digestive vacuoles by transmission electron microscopy; assay type: functional, organism-based
[12] = target: T2, Cysteine protease falcipain-3 (Plasmodium falciparum, UniProt Q9NAW4); test: Inhibition of Cysteine protease falcipain-3 in Plasmodium falciparum HB3 infected erythrocytes by Z-Phe-Arg-AMC substrate hydrolysis assay; how it was run: as §3
T2 sequence (Q9NAW4 whole entry): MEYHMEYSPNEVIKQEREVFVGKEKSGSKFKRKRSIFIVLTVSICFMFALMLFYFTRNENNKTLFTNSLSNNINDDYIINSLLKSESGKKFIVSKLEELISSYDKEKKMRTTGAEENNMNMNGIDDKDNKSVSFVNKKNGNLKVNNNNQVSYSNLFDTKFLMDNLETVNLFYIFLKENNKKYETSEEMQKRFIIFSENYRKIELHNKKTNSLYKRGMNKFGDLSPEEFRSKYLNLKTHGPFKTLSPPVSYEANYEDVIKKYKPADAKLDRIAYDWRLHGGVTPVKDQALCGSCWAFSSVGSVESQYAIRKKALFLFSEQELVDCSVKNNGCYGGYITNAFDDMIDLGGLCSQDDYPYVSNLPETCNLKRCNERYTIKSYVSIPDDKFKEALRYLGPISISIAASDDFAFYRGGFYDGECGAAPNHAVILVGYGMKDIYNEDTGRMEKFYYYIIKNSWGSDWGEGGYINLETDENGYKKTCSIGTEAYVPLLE

[13] = target: Cysteine protease falcipain-3 (Plasmodium falciparum, UniProt Q9NAW4); test: Inhibition of Cysteine protease falcipain-3 in Plasmodium falciparum HB3-leuR1 mutant infected erythrocytes by Z-Phe-Arg-AMC substrate hydrolysis assay; how it was run: as §2
[14] = Inhibition of PSAC-mediated sorbitol uptake in erythrocytes infected with Plasmodium falciparum HB3 at 50 uM; assay type: cell-based
How it was run: (§5)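 Percoll-sorbitol-enriched trophozoite-infected cells were washed in PBS, then suspended at 0.5% hematocrit in 280 mM sorbitol, 20 mM sodium HEPES and 0.1 mg/ml BSA, pH 7.4, with PSAC antagonists. Osmotic lysis kinetics gave half-times, and K0.5 was fitted by nonlinear least squares.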

Plasmodium falciparum [15] = test: Reduction in formation of hemozoin crystals in wild type Plasmodium falciparum HB3 infected in erythrocytes at 100 uM for 6 hrs by transmission electron microscopy; assay type: functional, organism-based; how it was run: as §4
Plasmodium falciparum [16] = test: Reduction in formation of hemozoin crystals in leupeptin resistant-Plasmodium falciparum HB3-leuR1 mutant infected in erythrocytes at 100 uM for 6 hrs by transmission electron microscopy; assay type: functional, organism-based
How it was run: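 Infected erythrocytes cultured with 100 μM leupeptin for 6 h. Fixed overnight at 4°C in 2.5% glutaraldehyde-4% paraformaldehyde in cacodylate pH 7.4. Postfixed in osmium tetroxide-ferricyanide, stained with uranyl acetate, embedded in Spurr's resin. Thin sections stained with uranyl acetate/lead citrate and imaged at 80 kV.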

[17] = target: T3, Falcipain 2 (Plasmodium falciparum) (UniProt Q9N6S8); test: Inhibition of Cysteine protease falcipain-2 in Plasmodium falciparum HB3 infected erythrocytes assessed as slowing of substrate hydrolysis by Z-Phe-Arg-AMC substrate hydrolysis assay; how it was run: as §2
T3 sequence (whole entry): T1 sequence (Q9N6S8 whole entry)

[18] = target: T3, Falcipain 2 (Plasmodium falciparum); test: Inhibition of Cysteine protease falcipain-2 in Plasmodium falciparum HB3-leuR1 mutant infected erythrocytes assessed as slowing of substrate hydrolysis by Z-Phe-Arg-AMC substrate hydrolysis assay; how it was run: as §2
[19] = target: T4, Cysteine protease falcipain-3 (Plasmodium falciparum) (UniProt Q9NAW4); test: Inhibition of Cysteine protease falcipain-3 in Plasmodium falciparum HB3 infected erythrocytes assessed as slowing of substrate hydrolysis by Z-Phe-Arg-AMC substrate hydrolysis assay; how it was run: as §2
T4 sequence (whole entry): T2 sequence (Q9NAW4 whole entry)

[20] = target: T4, Cysteine protease falcipain-3 (Plasmodium falciparum); test: Inhibition of Cysteine protease falcipain-3 in Plasmodium falciparum HB3-leuR1 mutant infected erythrocytes assessed as slowing of substrate hydrolysis by Z-Phe-Arg-AMC substrate hydrolysis assay; how it was run: as §2
Plasmodium falciparum [21] = test: Reduction in hemozoin production in wild type Plasmodium falciparum HB3 infected in erythrocytes at 50 uM for 18 hrs by absorbance scan at 400 nm
Plasmodium falciparum [22] = test: Reduction in hemozoin production in leupeptin resistant-Plasmodium falciparum HB3-leuR1 mutant infected in erythrocytes at 50 uM for 18 hrs by absorbance scan at 400 nm
Plasmodium falciparum [23] = test: Antimicrobial activity against wild type Plasmodium falciparum HB3 infected in erythrocytes assessed as growth inhibition after 5 days by SYBR Green I-based fluorescence assay; details: HB3, 5 days
Plasmodium falciparum [24] = test: Antimicrobial activity against leupeptin resistant-Plasmodium falciparum HB3-leuR1 mutant infected in erythrocytes assessed as growth inhibition after 5 days by SYBR Green I-based fluorescence assay; details: HB3-leuR1, 5 days
[25] = Inhibition of PSAC-mediated sorbitol uptake in erythrocytes infected with Plasmodium falciparum HB3 at 100 to 5000 uM by osmotic lysis half-time determination assay; assay type: cell-based; how it was run: as §5
[26] = Inhibition of PSAC-mediated sorbitol uptake in erythrocytes infected with leupeptin resistant-Plasmodium falciparum HB3-leuR1 by osmotic lysis half-time determination assay; assay type: cell-based
[27] = Inhibition of single PSAC in erythrocytes infected with Plasmodium falciparum HB3 at 100 to 5000 uM by cell attached patch clamp method; assay type: cell-based
How it was run: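 Cell-attached patch-clamp recordings were made on trophozoite-stage infected erythrocytes. Bath and pipette solutions were symmetric: 1,000 mM choline chloride, 115 mM NaCl, 10 mM MgCl₂, 5 mM CaCl₂ and 20 mM sodium HEPES, pH 7.4.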

[28] = Inhibition of single PSAC in erythrocytes infected with leupeptin resistant-Plasmodium falciparum HB3-leuR1 cell attached patch clamp method; assay type: cell-based

`C[C@@H]1CC[C@H]2[C@@H](C)C(=O)O[C@@H]3O[C@@]4(C)CC[C@@H]1[C@]32OO4` [ARTEMISININ] gave an IC50 (Plasmodium falciparum [1]) of 7.71 nM and an IC50 (Plasmodium falciparum [2]) of 8.36 nM.

For `CC(=O)N[C@@H](CC(C)C)C(=O)N[C@@H](CC(C)C)C(=O)N[C@H](C=O)CCCNC(=N)N` [LEUPEPTIN], the inhibition [3] was “inactive”, the Activity [4] was “Active” and the Activity [5] was “inactive”. For the same compound, the Activity [6] was “inactive”, the “growth inhibition (GI)” value (Plasmodium falciparum [7]) was “inactive” and the IC50 (Falcipain 2 [8]) was 98 nM. For the same compound, the IC50 (Falcipain 2 [9]) was 87 nM, the Activity (Plasmodium falciparum [10]) was “Active” and the Activity (Plasmodium falciparum [11]) was “inactive”. The IC50 [12] was 87 nM, the IC50 [13] was 98 nM and the inhibition [14] was “inactive”. For the same compound, the Activity (Plasmodium falciparum [15]) was “Active”, the Activity (Plasmodium falciparum [16]) was “inactive” and the inhibition [17] was “Active”. The inhibition [18] was “Active”, the inhibition [19] was “Active” and the inhibition [20] was “Active”. The Activity (Plasmodium falciparum [21]) was “Active”, the Activity (Plasmodium falciparum [22]) was “inactive” and the IC50 (Plasmodium falciparum [23]) was 18000 nM. The IC50 (Plasmodium falciparum [24]) was 74000 nM.

For `CC(C)CC(=O)N[C@H](C(=O)N[C@H](C(=O)N[C@@H](CC(C)C)[C@@H](O)CC(=O)N[C@@H](C)C(=O)N[C@@H](CC(C)C)[C@@H](O)CC(=O)O)C(C)C)C(C)C` [PEPSTATIN], the IC50 (Plasmodium falciparum [23]) was 39200 nM and the IC50 (Plasmodium falciparum [24]) was 29400 nM.

Work on `C=C[C@H]1CN2CC[C@H]1C[C@H]2[C@H](O)c1ccnc2ccc(OC)cc12` [QUININE] yielded an IC50 (Plasmodium falciparum [1]) of 74 nM and an IC50 (Plasmodium falciparum [2]) of 77.1 nM.

In the case of `O=C(CCc1ccc(O)cc1)c1c(O)cc(O)cc1O[C@@H]1O[C@H](CO)[C@@H](O)[C@H](O)[C@H]1O` [PHLORIZIN], the inhibition [25] is reported as “Active”, the inhibition [26] is reported as “inactive” and the IC50 [27] is reported as 17000 nM. It also gave an IC50 [28] of 340000 nM.

Compound `CC(C)C[C@H](NC(=O)[C@H]1O[C@@H]1C(=O)O)C(=O)NCCCCN=C(N)N` [E-64] has an IC50 (Plasmodium falciparum [23]) of 3690 nM and an IC50 (Plasmodium falciparum [24]) of 5880 nM.

`CN(CC[C@H](N)CC(=O)N[C@H]1C=C[C@H](n2ccc(N)nc2=O)O[C@@H]1C(=O)O)C(=N)N` [BLASTICIDIN_S] gave an IC50 (Plasmodium falciparum [23]) of 430 nM and an IC50 (Plasmodium falciparum [24]) of 1150 nM.
